This is an account of results in ChEMBL document CHEMBL5356993, “Novel pyrazolo[3,4-d]pyrimidine derivatives: design, synthesis, anticancer evaluation, VEGFR-2 inhibition, and antiangiogenic activity” (RSC Med Chem, 2023).

Where only a bound is given, the exact number is not on record here.

For the first assay, the system named is HCT-15. Kind of assay: Antiproliferative activity against human HCT-15 cells assessed as cell growth inhibition at 10 uM incubated for 48 hrs by SRB assay relative to control. The format is functional. The settings on record: read-out: GI.
Regarding `CC(=O)Nc1ccc(-n2c(C)nc3c(cnn3-c3ccccc3)c2=O)cc1`, the inhibition of growth at 10 µM is 15.1%.

A further assay relates to UACC-62. Put plainly: Antiproliferative activity against human UACC-62 cells assessed as cell growth inhibition at 10 uM incubated for 48 hrs by SRB assay relative to control. The settings on record: read-out: GI. The format is functional. The procedure, abridged: (§1)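 Cells pre-incubated 24 h at 37°C, 5% CO2, then exposed to compound (DMSO stock diluted in medium with 50 µg/mL gentamicin) for 48 h. Adherent cells fixed with cold TCA (final 10%, 60 min, 4°C); suspension cells fixed with 16% TCA final. Stained with 0.4% SRB in 1% acetic acid for 10 min, dye solubilized in 10 mM Trizma base, absorbance read at 515 nm. Growth calculated against time-zero and untreated control plates.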
For `CC(=O)Nc1ccc(-n2c(C)nc3c(cnn3-c3ccccc3)c2=O)cc1`, the inhibition of growth at 10 µM came out at 38.3%.

A further assay concerns OVCAR-4. Kind of assay: Antiproliferative activity against human OVCAR-4 cells assessed as cell growth inhibition at 10 uM incubated for 48 hrs by SRB assay relative to control. The format is functional. The settings on record: read-out: GI.
Regarding `CC(=O)Nc1ccc(-n2c(C)nc3c(cnn3-c3ccccc3)c2=O)cc1`, the inhibition of growth at 10 µM turned out to be 44.8%.

In another assay the test system is HCT-116. Put plainly: Antiproliferative activity against human HCT-116 cells assessed as cell growth inhibition at 10 uM incubated for 48 hrs by SRB assay relative to control. The settings on record: read-out: GI. The format is functional.
For the compound `CC(=O)Nc1ccc(-n2c(C)nc3c(cnn3-c3ccccc3)c2=O)cc1`, the inhibition of growth at 10 µM was 28.9%.

The next assay deals with HL-60(TB). Kind of assay: Antiproliferative activity against human HL-60(TB) cells assessed as cell growth inhibition at 10 uM incubated for 48 hrs by SRB assay relative to control. The settings on record: read-out: GI. The format is functional. The procedure, abridged:
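Cells were plated at […] cells/well and preincubated 24 h at 37°C, 5% CO2, with time-zero plates TCA-fixed. Compound was diluted from DMSO stock in medium with 50 µg/mL gentamicin, then exposed for 48 h. Settled suspension cells were fixed with 80% TCA (final 16%), stained with 0.4% SRB and solubilized in 10 mM Trizma, A515. Growth was taken relative to Tz and control.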
Take `CC(=O)Nc1ccc(-n2c(C)nc3c(cnn3-c3ccccc3)c2=O)cc1`: the inhibition of growth at 10 µM was determined as 28.3%.

A further assay concerns 786-0. Put plainly: Antiproliferative activity against human 786-0 cells assessed as cell growth inhibition at 10 uM incubated for 48 hrs by SRB assay relative to control. The format is functional. The settings on record: read-out: GI.
As for `CC(=O)Nc1ccc(-n2c(C)nc3c(cnn3-c3ccccc3)c2=O)cc1`, the inhibition of growth at 10 µM is below 15%.

Another assay concerns NCI-H23. Kind of assay: Antiproliferative activity against human NCI-H23 cells assessed as cell growth inhibition at 10 uM incubated for 48 hrs by SRB assay relative to control. The format is functional. The settings on record: read-out: GI.
In the case of `CC(=O)Nc1ccc(-n2c(C)nc3c(cnn3-c3ccccc3)c2=O)cc1`, the inhibition of growth at 10 µM amounted to 31.7%.

Another assay deals with NCI-H460. Put plainly: Antiproliferative activity against human NCI-H460 cells assessed as cell growth inhibition at 10 uM incubated for 48 hrs by SRB assay relative to control. The format is functional. The settings on record: read-out: GI.
On to `CC(=O)Nc1ccc(-n2c(C)nc3c(cnn3-c3ccccc3)c2=O)cc1`, for which the inhibition of growth at 10 µM is below 15%.

For another assay, the system named is T47D. Kind of assay: Antiproliferative activity against human T47D cells assessed as cell growth inhibition at 10 uM incubated for 48 hrs by SRB assay relative to control. The format is functional. The settings on record: read-out: GI. The gist of the method:
as §1
For `CC(=O)Nc1ccc(-n2c(C)nc3c(cnn3-c3ccccc3)c2=O)cc1`, the inhibition of growth at 10 µM is below 15%.

For a further assay, the system named is SK-MEL-5. Kind of assay: Antiproliferative activity against human SK-MEL-5 cells assessed as cell growth inhibition at 10 uM incubated for 48 hrs by SRB assay relative to control. The settings on record: read-out: GI. The format is functional. The gist of the method:
(§2)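 Cells plated in 96-well plates at […] cells/well and preincubated 24 h at 37 °C, 5% CO2. Time-zero plates were TCA-fixed. Compound was diluted in medium with 50 µg/mL gentamicin and cells exposed for 48 h. Adherent cells fixed with 10% final TCA; suspension cells with 16% final TCA. Plates stained with 0.4% SRB in 1% acetic acid, dye solubilized in 10 mM Trizma, absorbance read at 515 nm. Percent growth calculated against time-zero and control.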
As for `CC(=O)Nc1ccc(-n2c(C)nc3c(cnn3-c3ccccc3)c2=O)cc1`, the inhibition of growth at 10 µM is 77.4%.

The next assay concerns SW-620. Kind of assay: Antiproliferative activity against human SW620 cells assessed as cell growth inhibition at 10 uM incubated for 48 hrs by SRB assay relative to control. The format is functional. The settings on record: read-out: GI. The gist of the method:
as §1
For `CC(=O)Nc1ccc(-n2c(C)nc3c(cnn3-c3ccccc3)c2=O)cc1`, the inhibition of growth at 10 µM is below 15%.

For another assay, the system named is MDA-MB-435. Kind of assay: Antiproliferative activity against human MDA-MB-435 cells assessed as cell growth inhibition at 10 uM incubated for 48 hrs by SRB assay relative to control. The settings on record: read-out: GI. The format is functional.
Take `CC(=O)Nc1ccc(-n2c(C)nc3c(cnn3-c3ccccc3)c2=O)cc1`: the inhibition of growth at 10 µM is 21.1%.

The next assay concerns LOX IMVI. Put plainly: Antiproliferative activity against human LOX IMVI cells assessed as cell growth inhibition at 10 uM incubated for 48 hrs by SRB assay relative to control. The format is functional. The settings on record: read-out: GI.
For `CC(=O)Nc1ccc(-n2c(C)nc3c(cnn3-c3ccccc3)c2=O)cc1`, the inhibition of growth at 10 µM was 21.1%.

For the next assay, the system named is SF-539. Kind of assay: Antiproliferative activity against human SF-539 cells assessed as cell growth inhibition at 10 uM incubated for 48 hrs by SRB assay relative to control. The format is functional. The settings on record: read-out: GI. The gist of the method: as §2
In the case of `CC(=O)Nc1ccc(-n2c(C)nc3c(cnn3-c3ccccc3)c2=O)cc1`, the inhibition of growth at 10 µM was found to be 18.9%.

The next assay has as its system CCRF-CEM. Kind of assay: Antiproliferative activity against human CCRF-CEM cells assessed as cell growth inhibition at 10 uM incubated for 48 hrs by SRB assay relative to control. The settings on record: read-out: GI. The format is functional. The gist of the method: as §2
Turning to `CC(=O)Nc1ccc(-n2c(C)nc3c(cnn3-c3ccccc3)c2=O)cc1`, the inhibition of growth at 10 µM was found to be 30.8%.

The next assay has as its system M14. Put plainly: Antiproliferative activity against human M14 cells assessed as cell growth inhibition at 10 uM incubated for 48 hrs by SRB assay relative to control. The format is functional. The settings on record: read-out: GI. The gist of the method: as §2
As to `CC(=O)Nc1ccc(-n2c(C)nc3c(cnn3-c3ccccc3)c2=O)cc1`, the inhibition of growth at 10 µM was below 15%.

A further assay deals with TK-10. Kind of assay: Antiproliferative activity against human TK-10 cells assessed as cell growth inhibition at 10 uM incubated for 48 hrs by SRB assay relative to control. The format is functional. The settings on record: read-out: GI. The procedure, abridged:
as §1
For the compound `CC(=O)Nc1ccc(-n2c(C)nc3c(cnn3-c3ccccc3)c2=O)cc1`, the inhibition of growth at 10 µM was determined as 20.4%.

Another assay relates to HCC 2998. Kind of assay: Antiproliferative activity against human HCC 2998 cells assessed as cell growth inhibition at 10 uM incubated for 48 hrs by SRB assay relative to control. The format is functional. The settings on record: read-out: GI.
On to `CC(=O)Nc1ccc(-n2c(C)nc3c(cnn3-c3ccccc3)c2=O)cc1`, for which the inhibition of growth at 10 µM was below 15%.

A further assay relates to NCI-H522. Kind of assay: Antiproliferative activity against human NCI-H522 cells assessed as cell growth inhibition at 10 uM incubated for 48 hrs by SRB assay relative to control. The format is functional. The settings on record: read-out: GI. The gist of the method: as §2
As for `CC(=O)Nc1ccc(-n2c(C)nc3c(cnn3-c3ccccc3)c2=O)cc1`, the inhibition of growth at 10 µM was found to be 25%.

The subject of another assay is K562. Put plainly: Antiproliferative activity against human K562 cells assessed as cell growth inhibition at 10 uM incubated for 48 hrs by SRB assay relative to control. The format is functional. The settings on record: read-out: GI.
In the case of `CC(=O)Nc1ccc(-n2c(C)nc3c(cnn3-c3ccccc3)c2=O)cc1`, the inhibition of growth at 10 µM was 55.4%.

Another assay concerns EKVX. Put plainly: Antiproliferative activity against human EKVX cells assessed as cell growth inhibition at 10 uM incubated for 48 hrs by SRB assay relative to control. The format is functional. The settings on record: read-out: GI.
Take `CC(=O)Nc1ccc(-n2c(C)nc3c(cnn3-c3ccccc3)c2=O)cc1`: the inhibition of growth at 10 µM was determined as 66.8%.

The test system of the next assay is HOP-62. Kind of assay: Antiproliferative activity against human HOP-62 cells assessed as cell growth inhibition at 10 uM incubated for 48 hrs by SRB assay relative to control. The format is functional. The settings on record: read-out: GI.
Turning to `CC(=O)Nc1ccc(-n2c(C)nc3c(cnn3-c3ccccc3)c2=O)cc1`, the inhibition of growth at 10 µM is below 15%.

Another assay deals with A498. Put plainly: Antiproliferative activity against human A498 cells assessed as cell growth inhibition at 10 uM incubated for 48 hrs by SRB assay relative to control. The format is functional. The settings on record: read-out: GI. The gist of the method:
as §2
For `CC(=O)Nc1ccc(-n2c(C)nc3c(cnn3-c3ccccc3)c2=O)cc1`, the inhibition of growth at 10 µM was 16.1%.
